Holding throughout (type): functional
A short description of test [1]: Antifungal activity against Chrysosporium keratinophilum MTCC 2827 at 1 mg/mL after 72 hrs by agar-well diffusion method. An outline of the steps: (§1)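 Fungal spore suspensions made in normal saline were spread onto agar adjusted to pH 5.7, then dried 1 h at 37 °C. Wells were cut and loaded with test compounds in DMSO at different concentrations, with a DMSO control. Plates run in triplicate at 25 °C for 72 h. Read-out was inhibition zone diameter.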
Background: A growth-free zone around the sample is the usual read-out of agar diffusion tests.

Test [2] has as its system Escherichia coli. Description: Antibacterial activity against Escherichia coli ATCC 25922 at 0.5 mg/mL after 24 hrs by agar-well diffusion method. The conditions noted are these: ATCC 25922, 24 h, read-out: IZ. An outline of the steps: (§2)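 Well diffusion on Mueller-Hinton agar seeded with 24 h old cultures. Test compounds dissolved in DMSO at 1, 0.5 and 0.25 mg/mL. 6 mm wells were punched with a sterile cork borer, test solutions added, and plates incubated 24 h at 37 °C.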

Test [3] has as its system Candida albicans. Briefly: Antifungal activity against Candida albicans MTCC 3017 at 0.5 mg/mL after 72 hrs by agar-well diffusion method. The note with it: MTCC 3017, 72 h, read-out: DIZ. An outline of the steps:
as §1

In test [4] the test system is Pseudomonas aeruginosa. Description: Antibacterial activity against Pseudomonas aeruginosa ATCC 27853 at 1 mg/mL after 24 hrs by agar-well diffusion method. The conditions noted are these: ATCC 27853, 24 h, read-out: IZ. An outline of the steps: as §2
Test [5] is described as follows: Antifungal activity against Chrysosporium keratinophilum MTCC 2827 at 0.25 mg/mL after 72 hrs by agar-well diffusion method. An outline of the steps: as §1
Test [6] deals with Escherichia coli. Description: Antibacterial activity against Escherichia coli ATCC 25922 at 1 mg/mL after 24 hrs by agar-well diffusion method. The note with it: ATCC 25922, 24 h, read-out: IZ. An outline of the steps:
as §2

Test [7] is described as follows: Antifungal activity against Chrysosporium keratinophilum MTCC 2827 at 0.5 mg/mL after 72 hrs by agar-well diffusion method. The method in brief: as §1
Test [8] concerns Staphylococcus aureus. Briefly: Antibacterial activity against Staphylococcus aureus ATCC 25923 at 0.5 mg/mL after 24 hrs by agar-well diffusion method. The conditions noted are these: ATCC 25923, 24 h, read-out: IZ. An outline of the steps: as §2
Test [9] deals with Aspergillus flavus. Briefly: Antifungal activity against Aspergillus flavus MTCC 3306 at 0.25 mg/mL after 72 hrs by agar-well diffusion method. The conditions noted are these: MTCC 3306, 72 h, read-out: DIZ. An outline of the steps: as §1
The subject of test [10] is Candida albicans. Briefly: Antifungal activity against Candida albicans MTCC 3017 at 1 mg/mL after 72 hrs by agar-well diffusion method. The note with it: MTCC 3017, 72 h, read-out: DIZ. The method in brief:
as §1

The test system of test [11] is Aspergillus flavus. Description: Antifungal activity against Aspergillus flavus MTCC 3306 at 0.5 mg/mL after 72 hrs by agar-well diffusion method. The note with it: MTCC 3306, 72 h, read-out: DIZ. The method in brief:
as §1

Test [12] has as its system Staphylococcus aureus. Briefly: Antibacterial activity against Staphylococcus aureus ATCC 25923 at 0.25 mg/mL after 24 hrs by agar-well diffusion method. The conditions noted are these: ATCC 25923, 24 h, read-out: IZ. The method in brief: as §2
Test [13] relates to Escherichia coli. Description: Antibacterial activity against Escherichia coli ATCC 25922 at 0.25 mg/mL after 24 hrs by agar-well diffusion method. The conditions noted are these: ATCC 25922, 24 h, read-out: IZ. The method in brief:
as §2

For test [14], the system named is Pseudomonas aeruginosa. Briefly: Antibacterial activity against Pseudomonas aeruginosa ATCC 27853 at 0.25 mg/mL after 24 hrs by agar-well diffusion method. The conditions noted are these: ATCC 27853, 24 h, read-out: IZ. An outline of the steps:
as §2

Test [15] has as its system Aspergillus flavus. Briefly: Antifungal activity against Aspergillus flavus MTCC 3306 at 1 mg/mL after 72 hrs by agar-well diffusion method. The conditions noted are these: MTCC 3306, 72 h, read-out: DIZ. An outline of the steps:
as §1

Test [16] has as its system Radical scavenging activity. Briefly: Antioxidant activity assessed as DPPH free radical scavenging activity at 100 uM after 30 mins. An outline of the steps:
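Sample brought to 1 mL with MeOH and mixed with 3 mL fresh 0.1 mM DPPH. Kept 30 min in the dark, then absorbance read at 517 nm. A DPPH control without sample was included. Scavenging (%) = [(Abs control − Abs sample)/Abs control] × 100.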

Test [17] deals with Pseudomonas aeruginosa. Briefly: Antibacterial activity against Pseudomonas aeruginosa ATCC 27853 at 0.5 mg/mL after 24 hrs by agar-well diffusion method. The conditions noted are these: ATCC 27853, 24 h, read-out: IZ. An outline of the steps: as §2
In test [18] the test system is Candida albicans. Description: Antifungal activity against Candida albicans MTCC 3017 at 0.25 mg/mL after 72 hrs by agar-well diffusion method. The note with it: MTCC 3017, 72 h, read-out: DIZ. An outline of the steps:
as §1

The test system of test [19] is Staphylococcus aureus. Description: Antibacterial activity against Staphylococcus aureus ATCC 25923 at 1 mg/mL after 24 hrs by agar-well diffusion method. The conditions noted are these: ATCC 25923, 24 h, read-out: IZ. The method in brief: as §2

As to `COC(=O)C1=C(C)NC(C)=C(C(=O)OC)C1c1c[nH]nc1-c1ccc(Cl)cc1`, the inhibition zone (IZ) in test [1] turned out to be 5 mm; in test [5], 2 mm; in test [7], 4 mm. The zone of inhibition at 500 µg/mL in test [2] came out at 8 mm; in test [3] it was 1 mm; in test [8] it was 6 mm; in test [11] it was 3 mm; in test [17] it was 7 mm. Also, the zone of inhibition at 1000 µg/mL in test [4] amounted to 9 mm; in test [6], 10 mm; in test [10] it was 3 mm; in [15], 6 mm; in [19] it was 8 mm. Besides, the zone of inhibition at 250 µg/mL in test [9] amounted to 1 mm; in test [12] it was 3 mm; in test [13], 5 mm; in test [14] it was 4 mm; in test [18] it was 0 mm. Further, the Activity in [16] stood at 29.4%.

In the case of `CN[C@@H]1[C@H](O[C@H]2[C@H](O[C@H]3[C@H](O)[C@@H](O)[C@H](N=C(N)N)[C@@H](O)[C@@H]3N=C(N)N)O[C@@H](C)[C@]2(O)C=O)O[C@@H](CO)[C@H](O)[C@H]1O` [STREPTOMYCIN], the zone of inhibition at 500 µg/mL in test [2] amounted to 10 mm; in test [8], 10 mm; in [17], 13 mm. Moreover, the zone of inhibition at 1000 µg/mL in [4] was 16 mm; in test [6], 16 mm; in test [19] it was 15 mm. The values for the zone of inhibition at 250 µg/mL in [12], in test [13] and in test [14] were 9 mm, 8 mm and 11 mm, respectively.

Regarding `COC(=O)C1=C(C)NC(C)=C(C(=O)OC)C1c1c[nH]nc1-c1cc(Cl)sc1Cl`, the inhibition zone (IZ) worked out at 4 mm in test [1], 1 mm in test [5] and 2 mm in [7]. The zone of inhibition at 500 µg/mL in [2] was found to be 7 mm; in [3] it was 2 mm; in [8] it was 8 mm; in test [11], 2 mm; in test [17], 3 mm. In addition, the zone of inhibition at 1000 µg/mL in test [4] is 7 mm; in test [6] it was 10 mm; in test [10], 3 mm; in test [15] it was 3 mm; in test [19] it was 10 mm. Also, the zone of inhibition at 250 µg/mL was found to be 0 mm in test [9]; 4 mm in test [12]; 5 mm in test [13]; 1 mm in test [14]; 0 mm in test [18]. For the same compound, in [16], the Activity came to 30.3%.

With `OC(Cn1cncn1)(Cn1cncn1)c1ccc(F)cc1F` [FLUCONAZOLE], the inhibition zone (IZ) in test [1] stood at 17 mm; in [5], 14 mm; in test [7], 15 mm. The zone of inhibition at 500 µg/mL in test [3] was 21 mm; in test [11] it was 11 mm. Moreover, the zone of inhibition at 250 µg/mL was found to be 10 mm in test [9] and 20 mm in test [18]. For the same compound, the zone of inhibition at 1000 µg/mL turned out to be 22 mm in test [10] and 13 mm in [15].

On to `Cc1cc(C(C)(C)C)c(O)c(C(C)(C)C)c1`, for which the Activity in test [16] stood at 72.4%.

The values are drawn from ChEMBL document CHEMBL1909541, “Hantzsch reaction: synthesis and characterization of some new 1,4-dihydropyridine derivatives as potent antimicrobial and antioxidant agents” (Eur J Med Chem, 2011).
